Assay results gathered from unrelated publications.

Compound	cell line	assay	setting	endpoint	result
Cc1nc2ccc(Cl)cc2c(=O)n1NC(=O)CCl	LoVo	cell growth or viability, LDH	200 µg/mL, 24 h	viability	89.5%
CC(C)c1cc(C(=O)N2Cc3ccccc3C2)c(O)c2c1CCC2=O	UMUC3	cell growth or viability, ATP luminescence	72 h	IC50	> 100000 nM
Cc1c(CN(C)C(=O)/C=C/c2cnc3c(c2)CC(CCN)C(=O)N3)oc2ccccc12 (stereo not drawn)	IMR-90	cell growth or viability, resazurin	30 µM, 72 h	inhibition	12%
CCC1=C[C@@H]2CN(C1)Cc1c([nH]c3ccccc13)[C@@](C(=O)OC)(c1cc3c(cc1OC)N(C)[C@H]1[C@@](O)(C(=O)OC)[C@H](OC(C)=O)[C@]4(CC)C=CCN5CC[C@]31[C@@H]54)C2	LLC-PK1	cell growth or viability	72 h	IC80	11 nM
Cc1ccc2c(c1)C(=NNc1nnc(Cc3ccccc3)c3ccccc13)C(=O)N2	HT-29	cell growth or viability	30 µM	inhibition	89.1%
Cc1c(-c2cccc(C(F)(F)F)c2)sc2[nH]c(=O)n([C@H](C)c3cccc4ccccc34)c(=O)c12	NCI-H1650	cell growth or viability, fluorescence	10 µM	inhibition	> 80%
COc1cc(-c2ccc(-c3ccc(C(=N)N)nc3)s2)cc(OC)c1OC	TK-10	cell growth or viability	–	GI50	3190 nM
C/C=C/C[C@H](C)[C@@H](OC)[C@@H](C)[C@H](O)C[C@H]1OC(=O)C=C[C@H]1CC	A2780	cell growth or viability, MTT	48 h	GI50	41 nM
COc1cc(Nc2nccc(-c3cnn4nc(OC)ccc34)n2)cc(C(F)(F)F)c1	LoVo	cell growth or viability, ATP luminescence	–	IC50	160 nM
Cc1c(NC(=O)c2ccc(C(C)(C)C)cc2)cccc1-c1cn(C)c(=O)c(Nc2ccc(C(=O)N3CCOCC3)cc2)n1	U2932	cell growth or viability	48 h	GI50	> 10000 nM
S=C([S][Au-][P+](CCCCCC[P+]([Au-][S]C(=S)n1cccn1)(c1ccccc1)c1ccccc1)(c1ccccc1)c1ccccc1)n1cccn1	TK-10	cell growth or viability	–	GI50	11000 nM
CC(C)(O)[C@H]1CC[C@H](Nc2ccc3ncc(-c4cccc(C(F)(F)F)c4)n3n2)CC1	UMUC3	colony formation	–	EC50	2200 nM
COc1ccc(-c2ccc(-c3ccc(C(=N)N)nc3)s2)cc1	TK-10	cell growth or viability	–	GI50	1890 nM
Cc1nc2ccc(Br)cc2c(=O)n1/N=C/c1ccc(C(=O)O)cc1	LoVo	cell growth or viability, LDH	200 µg/mL, 24 h	viability	61.9%
C=CC(=O)Nc1cccc(Nc2nc(Nc3ccc(OCCOC)cc3)ncc2F)c1	U2932	cell growth or viability	48 h	GI50	4300 nM
Cn1c(=O)c(NN=C2C(=O)Nc3ccccc32)nc2ccccc21	HT-29	cell growth or viability	30 µM	inhibition	73%
CC(C)c1cc(C(=O)N2Cc3ccccc3C2)c(O)c2c1C(=O)CC2	UMUC3	cell growth or viability, ATP luminescence	72 h	IC50	55600 nM
COc1cc(/C=N/n2c(C)nc3ccc(Br)cc3c2=O)ccc1OCc1ccc(Cl)cc1	LoVo	cell growth or viability, LDH	200 µg/mL, 24 h	viability	80%
